According to ChEMBL document CHEMBL3739347, “Tubulin modulating antifungal and antiproliferative pyrazinone derivatives” (Bioorg Med Chem, 2016):

How the values were obtained:
Assay type in all cases: functional
[1] = tested on: Puccinia triticina; experiment: Antifungal activity against Puccinia recondita f. sp. tritici infected in wheat seedlings at 40 ppm relative to control
Outline: (§1)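 Test suspension sprayed to run-off on Stevens wheat seedlings. Next day inoculated with a Puccinia recondita f. sp. tritici spore suspension. Held 24 h in a saturated atmosphere at 20 °C, then 7 days in a 20 °C growth chamber before disease rating. Rates in ppm. Given as percent control versus untreated control plants.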

[2] = tested on: Puccinia triticina; experiment: Antifungal activity against Puccinia recondita f. sp. tritici infected in wheat seedlings at 10 ppm relative to control; outline: as §1
[3] = tested on: Parastagonospora nodorum; experiment: Antifungal activity against Stagonospora nodorum infected in wheat seedlings at 200 ppm relative to control
Outline: (§2)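 Wheat seedlings, treated the day before, inoculated with a Stagonospora nodorum spore suspension. Held in a saturated atmosphere at 20 °C for 48 h, then 5 days in a growth chamber at 22 °C, then disease rated. Rates in ppm. Scored as percent control relative to untreated control plants.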

[4] = tested on: Parastagonospora nodorum; experiment: Antifungal activity against Stagonospora nodorum infected in wheat seedlings at 40 ppm relative to control; outline: as §2
[5] = tested on: Parastagonospora nodorum; experiment: Antifungal activity against Stagonospora nodorum infected in wheat seedlings at 10 ppm relative to control; outline: as §2
[6] = tested on: Puccinia triticina; experiment: Antifungal activity against Puccinia recondita f. sp. tritici infected in wheat seedlings at 200 ppm relative to control; outline: as §1
[7] = tested on: Botrytis cinerea; experiment: Antifungal activity against Botryotinia fuckeliana infected in orange pixie tomato seedlings at 200 ppm relative to control
Outline: (§3)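 Orange Pixie tomato seedlings sprayed to run-off with test suspension, then inoculated next day with a Botryotinia fuckeliana spore suspension. Kept saturated at 20 °C for 48 h, then 1 more day at 24 °C in a growth chamber before rating. Rates in ppm. Expressed as percent control relative to untreated control plants.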

[8] = tested on: Botrytis cinerea; experiment: Antifungal activity against Botryotinia fuckeliana infected in orange pixie tomato seedlings at 40 ppm relative to control; outline: as §3
[9] = tested on: Botrytis cinerea; experiment: Antifungal activity against Botryotinia fuckeliana infected in orange pixie tomato seedlings at 10 ppm relative to control; outline: as §3

| Compound | Activity [1] [%] | Activity [2] [%] | Activity [3] [%] | Activity [4] [%] | Activity [5] [%] | Activity [6] [%] | Activity [7] [%] | Activity [8] [%] | Activity [9] [%] |
| --- | --- | --- | --- | --- | --- | --- | --- | --- | --- |
| CC(=O)Nc1nc(Cl)c(-c2c(F)cccc2F)n(CC(C)C)c1=O | 90 | 0 | 0 | 0 | 0 | 99 | 99 | 92 | 15 |
| CC(C)Cn1c(-c2c(F)cccc2F)c(Br)nc(-n2cccn2)c1=O | 99 | 88 | 100 | 100 | 86 | 100 | 100 | 100 | 99 |
| CC(C)Cn1c(-c2c(F)cccc2F)c(Cl)nc(-c2nccn2C)c1=O | 0 | 0 | 0 | 0 | 0 | 0 | 0 | 0 | 0 |
| CC(C)Cn1c(C2CCCC2)c(Cl)nc(-n2cccn2)c1=O | 91 |  | 0 | 0 |  | 100 | 100 | 99 |  |
| CC[C@H](C)Cn1c(-c2c(F)cccc2F)c(Cl)nc(C#N)c1=O | 74 |  | 0 | 0 |  | 96 | 99 | 99 |  |
| CC[C@H](C)Cn1c(-c2c(F)cccc2F)c(Cl)nc(-n2ccnc2)c1=O | 0 | 0 | 0 | 0 | 0 | 0 | 0 | 0 | 0 |
| CC(C)Cn1c(-c2c(F)cccc2F)c(Cl)nc(-c2cnccn2)c1=O | 89 | 0 | 98 | 0 | 0 | 99 | 98 | 98 | 83 |
| O=c1c(-n2cccn2)nc(Cl)c(-c2c(F)cc(F)cc2F)n1C1CCCCC1 | 97 | 89 | 100 | 99 | 73 | 99 | 99 | 99 | 99 |
| CC[C@H](C)Cn1c(-c2c(F)cccc2F)c(Cl)nc(-n2nccn2)c1=O | 19 |  | 0 | 0 |  | 86 | 97 | 0 |  |
| CC(C)Cn1c(C2CC2)c(Cl)nc(-n2cccn2)c1=O | 0 |  | 0 | 0 |  | 0 | 0 | 0 |  |
| CC[C@H](C)Cn1c(-c2c(F)cccc2F)c(Cl)nc(-n2nc(C)cc2C)c1=O | 22 | 0 | 0 | 0 | 0 | 73 | 0 | 0 | 0 |
| CC[C@H](C)Cn1c(-c2c(F)cccc2F)c(Cl)nc(-n2ccnn2)c1=O | 67 | 67 | 73 | 0 | 0 | 73 | 98 | 81 | 33 |
